Measured values: ChEMBL document CHEMBL3797137, “New ligands of the ghrelin receptor based on the 1,2,4-triazole scaffold by introduction of a second chiral center” (Bioorg Med Chem Lett, 2016)
Calls of active or inactive are those of the source. The rule behind the calls is not given here.

Legend:
[1] = molecular target: T1, Growth hormone secretagogue receptor type 1 (Homo sapiens, UniProt Q92847); test: Competitive binding affinity to human SNAP-tagged GHS-R1a expressed in HEK293T cells incubated at 4 degC for 3 hrs or at room temperature for 1 hr by Tag-lite assay; type: cell-based, HEK-293T
In short: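 Tag-lite binding measured by FRET between terbium cryptate attached to SNAP-tag-fused GHS-R1a and a red fluorescent high-affinity ghrelin ligand. Ki obtained from the fluorescent binding data.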

[2] = molecular target: T1, Growth hormone secretagogue receptor type 1; test: Agonist activity at human GHS-R1a expressed in HEK293T cells after 45 mins by HTRF-based IP3 turnover assay; type: functional, cell-based, HEK-293T; details: for Emax: HEK-293T
[3] = molecular target: T1, Growth hormone secretagogue receptor type 1; test: Displacement of [125I]-His9-ghrelin from human GHS-R1a transfected in pig LLC PK-1 cell membranes after 60 mins by gamma counting method
In short: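 Competition binding on membranes from LLC PK-1 cells transfected with GHS-R1a, using 0.3 nM ¹²⁵I-His9-ghrelin against increasing compound concentrations. Ki derived from the binding curves.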

[4] = molecular target: T1, Growth hormone secretagogue receptor type 1; test: Antagonist activity at human GHS-R1a transfected in mouse LTK cells after 6 hrs by CRE/luciferase reporter gene assay in presence of ghrelin and rolipram; type: functional, cell-based
In short: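 Mouse LTK- cells stably carrying a CMV minimal promoter–3×CRE–luciferase construct, incubated 6 h with rolipram, saturating ghrelin and varied compound concentrations. Cells were then lysed and luminescence read. IC50 fitted from the curves.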

[5] = molecular target: T1, Growth hormone secretagogue receptor type 1; test: Antagonist activity at human GHS-R1a transfected in CHO cells assessed as inhibition of ghrelin-induced intracellular calcium mobilization measured over 60 secs by fluo-4AM dye-based fluorometric method; type: functional, cell-based
[6] = molecular target: T1, Growth hormone secretagogue receptor type 1; test: Partial agonist activity at human GHS-R1a expressed in HEK293T cells at 10^-5 M after 45 mins by HTRF-based IP3 turnover assay; type: functional, cell-based; details: HEK-293T
[7] = molecular target: T1, Growth hormone secretagogue receptor type 1; test: Antagonist activity at human GHS-R1a expressed in HEK293T cells assessed as inhibition of ghrelin-induced stimulation at 10^-5 M after 45 mins by HTRF-based IP3 turnover assay; type: functional, cell-based; details: HEK-293T
[8] = molecular target: T1, Growth hormone secretagogue receptor type 1; test: Inverse agonist activity at human GHS-R1a expressed in HEK293T cells after 45 mins by HTRF-based IP3 turnover assay; type: functional, cell-based, HEK-293T; details: for Emax: HEK-293T
[9] = molecular target: T1, Growth hormone secretagogue receptor type 1; test: Antagonist activity at human GHS-R1a expressed in HEK293T cells assessed as inhibition of ghrelin-induced stimulation after 45 mins by HTRF-based IP3 turnover assay; type: functional, cell-based; details: HEK-293T

T1 sequence (Q92847 whole entry, the tested form may be a part): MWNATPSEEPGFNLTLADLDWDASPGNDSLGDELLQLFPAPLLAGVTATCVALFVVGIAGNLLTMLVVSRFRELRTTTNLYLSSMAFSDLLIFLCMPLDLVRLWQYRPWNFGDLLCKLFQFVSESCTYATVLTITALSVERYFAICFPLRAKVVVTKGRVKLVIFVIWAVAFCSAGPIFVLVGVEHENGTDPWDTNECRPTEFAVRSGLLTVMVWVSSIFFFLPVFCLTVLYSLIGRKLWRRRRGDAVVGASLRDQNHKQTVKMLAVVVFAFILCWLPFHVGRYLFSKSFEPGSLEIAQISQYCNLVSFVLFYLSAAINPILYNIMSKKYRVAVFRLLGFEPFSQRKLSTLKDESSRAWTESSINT

| SMILES | Ki [1] | Ki [3] | IC50 [4] | IC50 [5] | other results |
| --- | --- | --- | --- | --- | --- |
| COc1ccc(Cn2c([C@@H](Cc3c[nH]c4ccccc34)NC(=O)[C@H](CC(C)C)NC(=O)[C@H](CC(C)C)NC(C)=O)nnc2[C@@H](Cc2c[nH]c3ccccc23)NC(=O)C(C)(C)N)cc1 | 30 nM | – | – | – | EC50 [2]: 0.8 nM; Emax [2]: 80% |
| COc1ccc(Cn2c([C@@H](Cc3c[nH]c4ccccc34)NC=O)nnc2[C@@H](Cc2c[nH]c3ccccc23)NC(=O)C(C)(C)N)cc1 | – | 46 nM | 60 nM | 33 nM | – |
| COc1ccc(Cn2c([C@@H](Cc3c[nH]c4ccccc34)NC(C)=O)nnc2[C@@H](Cc2c[nH]c3ccccc23)NC(=O)[C@@H](N)CCCCN)cc1 | 2.5 nM | – | – | – | EC50 [2]: 4 nM; Emax [2]: 89% |
| COc1ccc(Cn2c([C@@H](Cc3ccccc3)NC(C)=O)nnc2[C@@H](Cc2c[nH]c3ccccc23)NC(=O)CO)cc1 | – | 0.8 nM | 8 nM | 2 nM | Activity [6]: Active; inhibition [7]: Active |
| COc1ccc(Cn2c([C@@H](Cc3c[nH]c4ccccc34)NC=O)nnc2[C@@H](Cc2c[nH]c3ccccc23)NC(=O)[C@@H](N)CCCCN)cc1 | 8 nM | – | – | – | EC50 [2]: 10 nM; Emax [2]: 89% |
| COc1ccc(Cn2c([C@H](Cc3ccccc3)NC(C)=O)nnc2[C@@H](Cc2c[nH]c3ccccc23)NC(=O)C(C)(C)N)cc1 | – | > 1000 nM | > 1000 nM | > 1000 nM | – |
| COc1ccc(Cn2c(C(Cc3c[nH]c4ccccc34)NC(=O)C3CCNCC3)nnc2[C@@H](Cc2c[nH]c3ccccc23)NC(=O)C(CC(C)C)NC(=O)C(CC(C)C)NC(C)=O)cc1 (single isomer, unassigned) | 2 nM | – | – | – | EC50 [2]: 4.4 nM; Emax [2]: 108% |
| COc1ccc(Cn2c([C@@H](Cc3ccccc3)NC(C)=O)nnc2[C@@H](Cc2c[nH]c3ccccc23)NC(=O)c2cc(F)cc(F)n2)cc1 | – | 11 nM | 4 nM | 4 nM | Activity [6]: Active |
| COc1ccc(Cn2c([C@H](N)Cc3ccccc3)nnc2[C@@H](Cc2c[nH]c3ccccc23)NC(=O)C(C)(C)N)cc1 | – | 154 nM | 115 nM | 135 nM | – |
| COC(=O)[C@H](CC(C)C)NC(=O)C(CC(C)C)C(=O)N[C@H](Cc1c[nH]c2ccccc12)c1nnc([C@@H](Cc2c[nH]c3ccccc23)NC(=O)[C@@H](N)CCCCN)n1Cc1ccc(OC)cc1 (stereo not given in full) | 220 nM | – | – | – | EC50 [2]: 82 nM; Emax [2]: 82% |
| COc1ccc(Cn2c([C@@H](Cc3ccccc3)NC=O)nnc2[C@@H](Cc2c[nH]c3ccccc23)NC(=O)c2ccccn2)cc1 | – | 8 nM | 8 nM | 3 nM | Activity [6]: Active |
| COc1ccc(Cn2c([C@@H](Cc3ccccc3)NC(C)=O)nnc2[C@@H](Cc2c[nH]c3ccccc23)NC(=O)C(C)(C)N)cc1 | – | 46 nM | 70 nM | 90 nM | – |
| COc1ccc(Cn2c([C@@H](Cc3ccccc3)NC(C)=O)nnc2[C@@H](Cc2c[nH]c3ccccc23)NC(=O)c2ncccc2F)cc1 | – | 4 nM | 2 nM | 2 nM | Activity [6]: Active |
| COc1ccc(Cn2c([C@H](Cc3c[nH]c4ccccc34)NC=O)nnc2[C@@H](Cc2c[nH]c3ccccc23)NC(=O)c2ccccn2)cc1 | – | 154 nM | 410 nM | 1200 nM | – |
| COc1ccc(Cn2c([C@H](Cc3c[nH]c4ccccc34)NC(C)=O)nnc2[C@@H](Cc2c[nH]c3ccccc23)NC(=O)c2ccccn2)cc1 | – | 62 nM | 100 nM | 190 nM | – |
| COc1ccc(Cn2c([C@H](Cc3c[nH]c4ccccc34)NC(=O)[C@H]3CNCCO3)nnc2[C@@H](Cc2c[nH]c3ccccc23)NC(=O)[C@@H](CC(C)C)NC(=O)[C@@H](CC(C)C)NC(C)=O)cc1 (stereo in doubt) | 50 nM | – | – | – | EC50 [2]: 60 nM; Emax [2]: 75% |
| COc1ccc(Cn2c([C@H](N)Cc3c[nH]c4ccccc34)nnc2[C@@H](Cc2c[nH]c3ccccc23)NC(=O)C(C)(C)N)cc1 | – | 131 nM | 130 nM | 90 nM | – |

| SMILES | Ki [1] | Ki [3] | IC50 [4] | IC50 [5] | other results |
| --- | --- | --- | --- | --- | --- |
| COc1ccc(Cn2c([C@@H](Cc3ccccc3)NC(C)=O)nnc2[C@@H](Cc2c[nH]c3ccccc23)NC(=O)c2ccccn2)cc1 | – | – | – | – | Activity [6]: Active |
| COc1ccc(Cn2c([C@@H](Cc3c[nH]c4ccccc34)NC(=O)C(CC(C)C)C(=O)N[C@@H](CC(C)C)C(N)=O)nnc2[C@@H](Cc2c[nH]c3ccccc23)NC(=O)[C@@H](N)CCCCN)cc1 (mixture of isomers) | 210 nM | – | – | – | EC50 [2]: 170 nM; Emax [2]: 60% |
| COc1ccc(Cn2c([C@@H](N)Cc3ccccc3)nnc2[C@@H](Cc2c[nH]c3ccccc23)NC(=O)C(C)(C)N)cc1 | – | > 1000 nM | > 1000 nM | > 1000 nM | – |
| COc1ccc(Cn2c([C@@H](N)Cc3c[nH]c4ccccc34)nnc2[C@@H](Cc2c[nH]c3ccccc23)NC(=O)C(C)(C)N)cc1 | – | > 1000 nM | > 1000 nM | > 1000 nM | – |
| COC(=O)C(CC(C)C)C(=O)N[C@H](Cc1c[nH]c2ccccc12)c1nnc([C@@H](Cc2c[nH]c3ccccc23)NC(=O)[C@@H](N)CCCCN)n1Cc1ccc(OC)cc1 (mixture of isomers) | 17 nM | – | – | – | EC50 [2]: 20 nM; Emax [2]: 81% |
| COc1ccc(Cn2c([C@@H](Cc3c[nH]c4ccccc34)NC(C)=O)nnc2[C@@H](Cc2c[nH]c3ccccc23)NC(=O)c2ccccn2)cc1 | – | 9 nM | 2 nM | 3 nM | – |
| COc1ccc(Cn2c([C@@H](Cc3ccccc3)NC(C)=O)nnc2[C@@H](Cc2c[nH]c3ccccc23)NC(=O)[C@@H]2CNCCO2)cc1 | – | 2 nM | 9 nM | 3 nM | Activity [6]: Active |
| CC(C)C[C@H](NC(=O)[C@H](CC(C)C)NC(=O)[C@@H](Cc1c[nH]c2ccccc12)NC(=O)[C@H](Cc1ccccc1)NC(=O)[C@@H](Cc1c[nH]c2ccccc12)NC(=O)[C@@H](N)CCCCN)C(N)=O | 255 nM | – | – | – | EC50 [8]: 100 nM; Emax [8]: -55% |
| COc1ccc(Cn2c([C@@H](Cc3c[nH]c4ccccc34)NC(=O)CO)nnc2[C@@H](Cc2c[nH]c3ccccc23)NC(=O)[C@H](CC(C)C)NC(=O)[C@H](CC(C)C)NC(C)=O)cc1 | 3 nM | – | – | – | Emax [9]: 0% |
| COc1ccc(Cn2c([C@H](Cc3c[nH]c4ccccc34)NC(C)=O)nnc2[C@@H](Cc2c[nH]c3ccccc23)NC(=O)C(C)(C)N)cc1 | – | > 1000 nM | > 1000 nM | > 1000 nM | – |
| COc1ccc(Cn2c([C@@H](Cc3c[nH]c4ccccc34)NC(=O)[C@H](CC(C)C)NC(=O)[C@H](CC(C)C)NC(C)=O)nnc2[C@@H](Cc2c[nH]c3ccccc23)NC(=O)[C@@H](N)CCCCN)cc1 | 110 nM | – | – | – | EC50 [8]: 70 nM; Emax [8]: -37% |
| COc1ccc(Cn2c([C@@H](Cc3ccccc3)NC(C)=O)nnc2[C@@H](Cc2c[nH]c3ccccc23)NC(=O)C2=CCCCO2)cc1 | – | 9 nM | 3 nM | 4 nM | Activity [6]: Active |
| COc1ccc(Cn2c([C@H](N)Cc3ccccc3)nnc2[C@@H](Cc2c[nH]c3ccccc23)NC(=O)c2ccccn2)cc1 | – | 18 nM | 7 nM | 4 nM | – |
| COc1ccc(Cn2c([C@@H](Cc3ccccc3)NC=O)nnc2[C@@H](Cc2c[nH]c3ccccc23)NC(=O)C(C)(C)N)cc1 | – | 59 nM | 113 nM | 43 nM | – |
| COc1ccc(Cn2c([C@@H](Cc3c[nH]c4ccccc34)NC(C)=O)nnc2[C@@H](Cc2c[nH]c3ccccc23)NC(=O)C(C)(C)N)cc1 | – | 12 nM | 22 nM | – | – |
| COc1ccc(Cn2c([C@@H](Cc3c[nH]c4ccccc34)NC(=O)[C@H](CC(C)C)NC(=O)[C@H](CC(C)C)NC(C)=O)nnc2[C@@H](Cc2c[nH]c3ccccc23)NC(=O)C(C)(C)O)cc1 | 3 nM | – | – | – | EC50 [2]: 74 nM; Emax [2]: 75% |
| COc1ccc(Cn2c([C@@H](N)Cc3ccccc3)nnc2[C@@H](Cc2c[nH]c3ccccc23)NC(=O)c2ccccn2)cc1 | – | 62 nM | 320 nM | 150 nM | – |
